Laboratory results reported in ChEMBL document CHEMBL1143047, “Aminoglycoside antibiotic derivatives: preparation and evaluation of toxicity on cochlea and vestibular tissues and antimicrobial activity” (Bioorg Med Chem, 2007).
Activity calls are given as the source filed them.

Assays:
[1] = species: Cavia porcellus; experiment: Ototoxicity assessed as cochlear inner cells damage in Albino guinea pig with transtympanic application in right ear relative to left ear control; format: toxicity, organism-based; set-up: concentration or dose not given beside the values; conditions: other
Procedure, shortened: (§1)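 Albino guinea pigs (400–600 g) screened by Preyer reflex and otoscopy, with DPOAE/BEAP thresholds up to 5 dB in both ears under ketamine 65 mg/kg. Right ear got a transtympanic sample (0.08–0.10 mL, 0.22 mmol/mL, in water or DMSO); left ear got saline or DMSO; 06 animals. Cochlear hair cells and vestibule (semicircular channels, utriculus, sacculus) scored by SEM after glutaraldehyde/osmium fixation.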

[2] = species: Cavia porcellus; experiment: Ototoxicity assessed as cochlear outer cells damage in Albino guinea pig with transtympanic application in right ear relative to left ear control; format: toxicity, organism-based; set-up: concentration or dose not given beside the values; conditions: other; procedure, shortened: as §1
[3] = species: Cavia porcellus; experiment: Ototoxicity assessed as vestibular damage in Albino guinea pig with transtympanic application in right ear relative to left ear control; format: toxicity, organism-based; set-up: concentration or dose not given beside the values; conditions: in vivo, other; procedure, shortened: as §1
[4] = test system: Micrococcus luteus; experiment: Antimicrobial activity against Micrococcus luteus ATCC 9341 at 15 mg/ml after 24 hrs by micro dilution method; format: functional, organism-based
Procedure, shortened: (§2)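 Broth microdilution with about 5 × 10^4 CFU/mL per well. Compounds were dissolved in sterile water or in 10% DMSO/water and tested at 15 mg/mL in duplicate. Incubation was 24 h at 35 °C. Growth was scored qualitatively by medium turbidity (growth or no growth) against an inoculated-medium positive control and a medium-only negative control.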

[5] = test system: Staphylococcus aureus; experiment: Antimicrobial activity against Staphylococcus aureus ATCC 6538 at 15 mg/ml after 24 hrs by micro dilution method; format: functional, organism-based; procedure, shortened: as §2
[6] = test system: Staphylococcus epidermidis; experiment: Antimicrobial activity against Staphylococcus epidermidis ATCC 12228 at 15 mg/ml after 24 hrs by micro dilution method; format: functional, organism-based; procedure, shortened: as §2
[7] = test system: Escherichia coli; experiment: Antimicrobial activity against Escherichia coli ATCC 25922 at 15 mg/ml after 24 hrs by micro dilution method; format: functional, organism-based; procedure, shortened: as §2
[8] = test system: Pseudomonas aeruginosa; experiment: Antimicrobial activity against Pseudomonas aeruginosa ATCC 27853 at 15 mg/ml after 24 hrs by micro dilution method; format: functional, organism-based; procedure, shortened: as §2

SMILES	Activity [1]	Activity [2]	Activity [3]	Activity [4]	Activity [5]	Activity [6]	Activity [7]	Activity [8]
NC[C@H]1O[C@H](O[C@H]2[C@H](O)[C@@H](O)[C@H](N)C[C@@H]2N)[C@H](N)[C@@H](O)[C@@H]1O [NEAMINE]	0%	100%	100%	Active	Active	Active	Active	Active
CC(=O)NC[C@H]1O[C@H](O[C@@H]2[C@@H](O)[C@H](O)[C@@H](NC(C)=O)C[C@H]2NC(C)=O)[C@H](NC(C)=O)[C@@H](O)[C@@H]1O	0%	0%	0%	Active	Active	Active	Active	inactive
COC1OC[C@@H](O)[C@@H](O[C@H]2O[C@@H](CN)[C@@H](O)[C@H](O)[C@H]2N)[C@H]1O (some centres undefined) [METHYL-NEOBIOSAMINIDE B]	0%	0%	100%	Active	Active	Active	Active	Active
NC[C@@H]1O[C@H](O[C@H]2[C@@H](O)[C@H](O[C@@H]3[C@@H](O)[C@H](N)C[C@H](N)[C@H]3O[C@H]3O[C@H](CN)[C@@H](O)[C@H](O)[C@H]3N)O[C@@H]2CO)[C@H](N)[C@@H](O)[C@@H]1O [FRAMYCETIN]	0%	100%	50%	Active	Active	Active	Active	Active
COC(=O)NC[C@H]1O[C@H](O[C@@H]2[C@@H](O)[C@H](O)[C@@H](NC(=O)OC)C[C@H]2NC(=O)OC)[C@H](NC(=O)OC)[C@@H](O)[C@@H]1O	0%	0%	0%	–	–	–	–	–
N[C@@H]1C[C@H](N)[C@@H](O)[C@H](O)[C@H]1O	0%	0%	0%	Active	inactive	inactive	inactive	inactive
COc1ccc(/C=N\[C@H]2[C@@H](O[C@@H]3[C@@H](O)[C@H](O)[C@@H](/N=C/c4ccc(OC)cc4)C[C@H]3/N=C/c3ccc(OC)cc3)O[C@H](C/N=C/c3ccc(OC)cc3)[C@@H](O)[C@@H]2O)cc1	100%	0%	0%	–	–	–	–	–
O=C(NC[C@H]1O[C@H](O[C@@H]2[C@@H](O)[C@H](O)[C@@H](NC(=O)OCc3ccccc3)C[C@H]2NC(=O)OCc2ccccc2)[C@H](NC(=O)OCc2ccccc2)[C@@H](O)[C@@H]1O)OCc1ccccc1	0%	100%	0%	–	–	–	–	–
